Data on 16 molecules can be found in ChEMBL document CHEMBL1144318, “Tryptamine-based human beta3-adrenergic receptor agonists. Part 3: improved oral bioavailability via modification of the sulfonamide moiety” (Bioorg Med Chem Lett, 2005).

The target of assay [1] is T1, Beta-3 adrenergic receptor (Homo sapiens, UniProt P13945). Nature of the assay: Intrinsic activity against human beta-3 adrenergic receptor IA) as a percentage of maximal stimulation with isoproterenol. The assay is classed as functional. In outline:
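In CHO cells expressing low-density human β3-AR (13,000 receptors/cell), cAMP accumulation was measured. Intrinsic activity is expressed as a percentage of the maximal stimulation produced by isoproterenol.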
Target sequence in this assay (P13945 whole entry, looked up): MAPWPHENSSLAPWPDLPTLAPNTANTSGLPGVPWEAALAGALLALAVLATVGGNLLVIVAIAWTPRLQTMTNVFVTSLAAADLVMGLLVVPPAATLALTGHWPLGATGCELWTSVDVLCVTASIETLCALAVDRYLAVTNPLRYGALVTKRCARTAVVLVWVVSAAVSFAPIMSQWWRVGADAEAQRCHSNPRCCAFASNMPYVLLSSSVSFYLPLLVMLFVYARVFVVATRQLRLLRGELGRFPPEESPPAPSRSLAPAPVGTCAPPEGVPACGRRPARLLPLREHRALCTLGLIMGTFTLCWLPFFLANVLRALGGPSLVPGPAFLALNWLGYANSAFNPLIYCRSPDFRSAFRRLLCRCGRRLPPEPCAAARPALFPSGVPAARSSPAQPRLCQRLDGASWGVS

Assay [2] deals with Beta-1 adrenergic receptor (Homo sapiens, UniProt P08588). The experiment in a line: Agonistic activity was assessed by measuring cAMP accumulation in CHO cells expressing human beta-1 adrenergic receptor. It counts as functional, cell-based.
Assay [3] deals with T2, Beta-2 adrenergic receptor (Homo sapiens, UniProt P07550). Nature of the assay: Agonistic activity was assessed by measuring cAMP accumulation in CHO cells expressing human beta-2 adrenergic receptor. It counts as functional, cell-based. (In general: Cyclic AMP is a second messenger, typically raised through Gs and lowered through Gi signalling.)
In assay [4] the target is T1, Beta-3 adrenergic receptor. Nature of the assay: Agonistic activity was assessed by measuring cAMP accumulation in CHO cells expressing human beta-3 adrenergic receptor. It counts as functional, cell-based.
Target sequence in this assay (P13945 whole entry): as the sequence (P13945 whole entry, looked up) above
Assay [5] concerns Caco-2. Nature of the assay: Permeability of compounds was determined in Caco-2 cell monolayer permeability assay; (high). The assay is classed as functional, cell-based. The note with it: Homo sapiens. On the technique in general: Passage across Caco-2 layers is used to estimate intestinal permeability.
In assay [6] the target is T2, Beta-2 adrenergic receptor. The experiment in a line: Effective concentration against human beta-2 adrenergic receptor. The assay is classed as functional.
Assay [7] deals with Caco-2. The experiment in a line: Permeability of compounds was determined in Caco-2 cell monolayer permeability assay; (moderate). The assay is classed as functional, cell-based. The note with it: Homo sapiens.

What is called EC50 is the concentration needed to bring the measured effect to its halfway point. A lower EC50 goes with greater potency.

Beta-1 adrenergic receptor, sequence (P08588 whole entry): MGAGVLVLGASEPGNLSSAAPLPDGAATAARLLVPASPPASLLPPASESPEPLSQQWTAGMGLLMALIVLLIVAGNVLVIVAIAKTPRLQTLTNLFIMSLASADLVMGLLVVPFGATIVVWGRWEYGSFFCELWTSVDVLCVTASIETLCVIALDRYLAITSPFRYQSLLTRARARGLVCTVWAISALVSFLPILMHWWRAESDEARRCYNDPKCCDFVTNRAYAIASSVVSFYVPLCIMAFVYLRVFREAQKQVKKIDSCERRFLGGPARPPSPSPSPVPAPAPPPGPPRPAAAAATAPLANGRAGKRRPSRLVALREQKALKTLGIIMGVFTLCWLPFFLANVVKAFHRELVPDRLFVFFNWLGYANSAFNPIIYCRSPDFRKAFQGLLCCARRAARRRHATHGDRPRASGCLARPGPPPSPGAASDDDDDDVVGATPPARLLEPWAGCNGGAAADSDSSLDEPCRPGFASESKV
T2 sequence (P07550 whole entry): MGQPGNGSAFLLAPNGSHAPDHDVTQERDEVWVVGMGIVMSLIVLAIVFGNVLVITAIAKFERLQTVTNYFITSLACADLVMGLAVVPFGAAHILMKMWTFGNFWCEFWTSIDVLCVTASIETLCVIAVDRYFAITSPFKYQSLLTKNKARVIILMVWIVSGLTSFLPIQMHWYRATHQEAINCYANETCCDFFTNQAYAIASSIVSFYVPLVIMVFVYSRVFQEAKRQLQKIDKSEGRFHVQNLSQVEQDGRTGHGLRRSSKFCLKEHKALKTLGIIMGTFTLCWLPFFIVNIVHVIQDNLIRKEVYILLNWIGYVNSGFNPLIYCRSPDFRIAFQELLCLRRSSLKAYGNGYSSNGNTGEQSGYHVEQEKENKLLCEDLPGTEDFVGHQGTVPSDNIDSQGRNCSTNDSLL

In assay [1], `C#CCNc1cccc([C@@H](O)CN[C@H](C)Cc2c[nH]c3c(OS(C)(=O)=O)cccc23)c1` showed an IA50 of 102%. The half-maximal effective concentration (EC50) is 45 nM in assay [2], 9.6 nM in assay [3] and 10 nM in assay [4].

Consider `CC#CCNc1cccc([C@@H](O)CN[C@H](C)Cc2c[nH]c3c(OS(C)(=O)=O)cccc23)c1`, for which the IA50 in assay [1] came to 90%. Moreover, the concentration for a half-maximal effect (EC50) in assay [3] was found to be 18 nM; in assay [4] it was 6.5 nM.

Molecule `CC(C)=CCNc1cccc([C@@H](O)CN[C@H](C)Cc2c[nH]c3c(OS(C)(=O)=O)cccc23)c1` returned an IA50 in assay [1] of 79%. The 50% effective concentration (EC50) in assay [2] was determined as 160 nM; in assay [3], 36 nM; in assay [4], 36 nM.

Consider `C[C@H](Cc1c[nH]c2c(OS(C)(=O)=O)cccc12)NC[C@H](O)c1cccc(NCc2ccccc2)c1`, for which, in assay [1], the IA50 worked out at 87%. Moreover, the EC50 is 16 nM in assay [3] and 11 nM in assay [4]. In the assay with Caco-2 [5], this molecule gave a Permeability (Papp* 10E6 cm/s) of 9.

The molecule `C[C@H](Cc1c[nH]c2c(OS(C)(=O)=O)cccc12)NC[C@H](O)c1cccc(NCc2ccc3ccccc3c2)c1` came in with an IA50 in assay [1] of 107%. For the same molecule, in assay [4], the response was half-maximal at 2.9 nM (EC50).

For the molecule `C=C(C)CNc1cccc([C@@H](O)CN[C@H](C)Cc2c[nH]c3c(OS(C)(=O)=O)cccc23)c1`, in assay [1], the IA50 amounted to 114%. Also, the figures for the EC50 in assay [3] and in assay [4] were 1.5 nM and 17 nM, respectively.

Take `C[C@H](Cc1c[nH]c2c(OS(C)(=O)=O)cccc12)NC[C@H](O)c1cccc(NS(=O)(=O)c2ccccc2)c1`: the EC50 in assay [6] stood at 19 nM; in assay [2], 13 nM; in assay [4] it was 0.54 nM. In assay [1], this molecule yielded an IA50 of 90%.

In turn, `C=CCNc1cccc([C@@H](O)CN[C@H](C)Cc2c[nH]c3c(OS(C)(=O)=O)cccc23)c1` came in with an IA50 in assay [1] of 110%. Further, the EC50 in assay [3] came to 2.2 nM; in assay [4] it was 3.2 nM.

With `C[C@H](Cc1c[nH]c2c(OS(C)(=O)=O)cccc12)NC[C@H](O)c1cccc(NC/C=C/c2ccccc2)c1`, the IA50 in assay [1] worked out at 97%. Also, the EC50 in assay [3] was 13 nM; in assay [4] it was 1 nM.

As for `C[C@H](Cc1c[nH]c2c(OS(C)(=O)=O)cccc12)NC[C@H](O)c1cccc(N(C)S(=O)(=O)c2ccccc2)c1`, the IA50 in assay [1] is 38%. Further, in assay [4], the half-maximal effective concentration (EC50) came to 52 nM. For the same molecule, the Permeability (Papp* 10E6 cm/s) in the assay on Caco-2 [5] amounted to 4.7.

On to `C/C=C/CNc1cccc([C@@H](O)CN[C@H](C)Cc2c[nH]c3c(OS(C)(=O)=O)cccc23)c1`, for which the IA50 in assay [1] was determined as 102%. The EC50 amounted to 170 nM in assay [2], 10 nM in assay [3] and 1.2 nM in assay [4].

Take `C[C@H](Cc1c[nH]c2c(OS(C)(=O)=O)cccc12)NC[C@H](O)c1cccc(NC(=O)c2ccccc2)c1`: the Permeability (Papp* 10E6 cm/s) in the assay on Caco-2 [7] came to 0.9. In assay [1], the IA50 worked out at 96%. In addition, the half-maximal effective concentration (EC50) in assay [2] stood at 120 nM; in assay [3], 69 nM; in assay [4], 160 nM.

Regarding `C[C@H](Cc1c[nH]c2c(OS(C)(=O)=O)cccc12)NC[C@H](O)c1cccc(OCc2ccccc2)c1`, the IA50 in assay [1] was determined as 90%. The EC50 in assay [3] is 46 nM; in assay [4], 15 nM. The molecule further gave a Permeability (Papp* 10E6 cm/s) in the assay on Caco-2 [5] of 6.7.

For the molecule `C[C@H](Cc1c[nH]c2c(OS(C)(=O)=O)cccc12)NC[C@H](O)c1cccc(OS(=O)(=O)c2ccccc2)c1`, the IA50 in assay [1] is 60%. Further, it took 32 nM to reach a half-maximal effect in assay [4] (EC50). In addition, the Permeability (Papp* 10E6 cm/s) in the assay on Caco-2 [5] came to 7.

Consider `C[C@H](Cc1c[nH]c2c(OS(C)(=O)=O)cccc12)NC[C@H](O)c1cccc(CS(=O)(=O)c2ccccc2)c1`, for which the Permeability (Papp* 10E6 cm/s) with Caco-2 [7] is 0.9. This molecule came in with an IA50 in assay [1] of 54%. The molecule also gave an EC50 in assay [4] of 100 nM.

Regarding `CC/C=C/CNc1cccc([C@@H](O)CN[C@H](C)Cc2c[nH]c3c(OS(C)(=O)=O)cccc23)c1`, the IA50 in assay [1] is 101%. In addition, the half-maximal effective concentration (EC50) in assay [3] was 11 nM; in assay [4], 9 nM.
